Screening results deposited in PubChem by Broad Institute.
CFTR F508del cor = F508del CFTR correction, initial screen, CFBE line, single point; CFBE cells, YFP halide quenching; stimulated with forskolin plus potentiator P3; % fluorescence drop versus neutral controls; actives 0.36% (n = 350,000); activity (quench increase), % at 7.58 µM; AID 720511, 2013;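 active = mean added fluorescence quench of at least 8% versus neutral control, with both replicates also reaching 8%; inconclusive = only one of the mean or replicate conditions met; inactive = mean below 8% and not both replicates reaching 8%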;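 also: cells transiently co-express mutant CFTR-F508del with the halide-sensitive YFP; corrector assay measuring rescue of mutant channel to the surface after 24 h compound exposure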
HIV Env fusion = inhibitors of HIV-1 Env-driven cell-cell fusion, primary screen, HeLa-JRFL effector, CEM21 target cells, luciferase. inhibition, % at 12.3 µM. actives 1.1% (n = 360,000). AID 651610, 2012;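 active = mean replicate inhibition score of at least 50 and every replicate individually at or above 50; inconclusive = only one of the two criteria met; inactive = mean below 50 and not all replicates reaching 50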;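 also: 0% = plate neutral controls and 100% = maraviroc near 300 nM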
FN deposition inh = inhibitors of fibronectin matrix deposition, primary screen, AH1F cells, Alexa488-fibronectin fluorescence, plate reader. inhibition, % at 12.6 µM. actives 0.086% (n = 350,000). AH1F fibroblasts, overnight. AID 743247, 2014;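 active = mean inhibition across replicates of 30% or more, regardless of how many single replicates reach that level; inconclusive = mean under 30% yet at least half of replicates reach 30%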;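 also: positive control wells lacked labelled fibronectin entirely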
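Measured by – fluorescence 485/525 nm · System – AH1F fibroblast monolayer, labelled fibronectin deposition · Amount – 10000 cells per well · Buffer or medium – serum-reduced DMEM (2% serum) · Doses – single dose, pinned · Also added – fluorescent fibronectin at 24 nM final · Schedule – 1 h cell attachment, overnight exposure to compound and label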
PAX8 reporter = inhibitors of PAX8-driven TPO luciferase reporter, primary screen, RMG-I cells, single concentration; SteadyGlo, 24 h; inhibition, % at 12.6 µM; actives 1.2% (n = 360,000); AID 652154, 2013;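 active = mean replicate inhibition at least 60% with every replicate also reaching 60%; inconclusive = only one of the two criteria is met; inactive = mean below 60% and not all replicates reaching 60%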;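 also: luciferase light reporting Pax8 driven TPO promoter activity; plate controls were median of neutral control wells for no effect and mitoxantrone controls for full effect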
EWS-Fli inh = EWS/Fli-driven NR0B1 reporter inhibitors, primary screen, A673 cells, NR0B1 luciferase, luminescence, MLPCN library | viability-normalised | inhibition, % at 12.6 µM | actives 0.67% (n = 350,000) | AID 651661, 2012;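 active = mean inhibition of at least 50% after viability correction, with every replicate also passing that limit; inconclusive = mean reaches 50% but only one of two replicates passes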;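 also: firefly luciferase signal divided by Alamar Blue viability fluorescence both relative to DMSO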
PGC1a acetyl inh = inhibitors of PGC1a acetylation signal, primary screen, cell-based, U2OS, AlphaScreen, inhibitor mode; AID 651687, 2012; AlphaScreen anti-acetyl-lysine; with virally co-expressed GCN5 acetyltransferase; actives 0.17% (n = 350,000); inhibition, % at 15.6 µM;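 active = every replicate shows inhibition of at least 40%; inconclusive = mean inhibition at least 40% but some replicate below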;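 also: 0% = neutral control wells and 100% = positive control wells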
* hit, by the source's call; ? = inconclusive; . = no result shown; [ ] = dose if it differs, or a comment. Rows were chosen to be rich in hits. Some 2.3% of all compounds tested hit in one or more screens of this group.

SMILES | CFTR F508del cor | HIV Env fusion | FN deposition inh | PAX8 reporter | EWS-Fli inh | PGC1a acetyl inh
Oc1c(Cl)cc(CN2CCOCC2)c2cccnc12 | 27* | . | . | 103* | 37 | ?
CCC(C)N1CCN(C(=O)C2CCN(S(=O)(=O)c3c(C)noc3/C=C/c3ccco3)CC2)CC1 (stereo unspecified) | 2 | -8 | 0 | 70* | 8 | 0
CCN(CC(=O)Nc1c(F)cccc1F)C(=O)C1CC1 | 8.4* | . | -8 | -2 | 0 | 10
CO[C@@H]1CN(C)C(=O)c2ccc(NC(=O)c3cnccn3)cc2OC[C@@H](C)N(C)C[C@H]1C | 1 | 0[16.7 µM] | 1 | 1 | -4 | 18
CC(C)CN(C(=O)COC(=O)C12CC3CC(CC(C3)C1)C2)c1c(N)n(Cc2ccccc2)c(=O)[nH]c1=O | -3 | 70* | 5 | 3 | 30 | .
COc1ccc2c3c(n(C)c2c1)[C@H](CO)NCC31CCN(S(=O)(=O)c2cccc(F)c2)CC1 | 1 | . | . | . | 5 | -12
COc1ccc(/C=C2\SC(=S)N(CCCC(=O)N3CCCCC3CCO)C2=O)cc1 (stereo unspecified) | -1 | 28 | 2 | 75* | . | 3
O=C(C[C@@H]1CC[C@@H](NC(=O)c2ccncc2)[C@H](CO)O1)NCCc1ccncc1 | 3 | 62*[16.7 µM] | 1 | -2 | -1 | 2
COc1cc(C)nc(NCc2ccccc2)n1 | . | -92 | 2 | -17 | . | .
CO[C@H]1CN(C)C(=O)c2ccc(NC(C)=O)cc2OC[C@@H](C)N(C(=O)c2cccnc2)C[C@@H]1C | -1 | . | -6 | . | -13 | 2
COCCNC(=S)N(Cc1cc2cc(C)ccc2n2nnnc12)C1CCCC1 | 0 | 60* | -5 | 2 | 0 | 5
Cc1nn(-c2ccccc2)c(N2CCCC2)c1/C=N/NC(=O)c1ccccc1O | . | . | 13 | -2 | . | .
Cc1ccc(NCCN(C)C)c2c(=O)c3cc(O)ccc3sc12 | 1 | -67 | 15 | -13 | 52* | -48
C[C@@H]1CN([C@@H](C)CO)C(=O)c2cc(NC(=O)Nc3ccc4c(c3)OCO4)ccc2O[C@@H](C)CCCCO[C@H]1CN(C)Cc1ccc(Cl)c(Cl)c1 | 1 | 67*[16.7 µM] | . | . | 5 | -14
COc1ccc(OCC(=O)NCC(c2cccs2)N2CCOCC2)cc1 (stereo unspecified) | 1 | 14 | -2 | 18 | -4 | -13
Cc1noc(C)c1S(=O)(=O)N(C)C[C@H]1OCCCC[C@H](C)Oc2ccc(NC(=O)Nc3ccccc3)cc2C(=O)N([C@@H](C)CO)C[C@@H]1C | 1 | 65*[16.7 µM] | -2 | -15 | 9 | 2
COc1cc(C2c3cc4c(cc3C(O)C3COCC23)OCO4)cc(OC)c1OC (stereo unspecified) | -1 | 0 | 2 | . | -1 | -9
CC(C)c1cn(CC[C@H]2CC[C@H](NC(=O)C3CCOCC3)[C@@H](CO)O2)nn1 | -1 | . | . | -5 | . | -7
O=C(c1cccnc1)N1C[C@H]2[C@@H](c3ccccc31)[C@H](CO)N2CC1CCCCC1 | 3 | . | . | 6 | -2 | -7
CC(C)c1ccc(/C=C(\c2nc3ccccc3[nH]2)S(=O)(=O)c2ccccc2)cc1 | . | -447 | 12 | 87* | . | .
C[C@@H]1CN([C@H](C)CO)C(=O)c2cc(NC(=O)CCCN(C)C)ccc2O[C@@H](C)CCCCO[C@H]1CN(C)S(=O)(=O)c1ccccc1 | 0 | 26[16.7 µM] | -7 | -3 | 14 | -1
CC1CCc2nc(NC(=O)c3ccc(S(=O)(=O)N4CCCc5ccccc54)cc3)sc2C1 (stereo unspecified) | . | . | . | . | . | -11
COC(=O)[C@]12C[C@H](CC(=O)N3CCCC3)C(=O)N(CCC3=CCCCC3)C1=C[C@H](COCc1ccccc1)O[C@@H]2C | -2 | 6 | 0 | 7 | 2 | .
CC(=O)Nc1cccc(C(=O)/C=C/c2ccc(C)cc2)c1 | . | -85 | 7 | 75* | 12 | .
C[C@H](CO)N1C[C@H](C)[C@H](CN(C)Cc2ccncc2)Oc2ccc(NC(=O)Nc3cccc4ccccc34)cc2CC1=O | 2 | 21[16.7 µM] | . | 42 | . | -1
SMILES | CFTR F508del cor | HIV Env fusion | FN deposition inh | PAX8 reporter | EWS-Fli inh | PGC1a acetyl inh
CC1CN(S(=O)(=O)c2ccc(C(=O)Nc3nnc(-c4ccco4)o3)cc2)CC(C)O1 (stereo unspecified) | . | -2 | 5 | 2 | 6 | .
CC(C)CC#Cc1cnc2c(c1)C(=O)N([C@H](C)CO)C[C@@H](C)[C@H](CN(C)C(=O)C1CCOCC1)O2 | 0 | -16[16.7 µM] | . | . | -5 | 11
O=C(COC(=O)c1ccc([N+](=O)[O-])o1)Nc1cccc(S(=O)(=O)N2CCCCC2)c1 | 4 | -17 | -4 | 7 | -2 | -10
CCN(CC)C(=O)c1ncn2c1C(=O)N[C@H](C)C2 | -3 | 62* | -2 | -6 | -6 | .
Cc1nc(NC(=O)c2ccco2)sc1-c1csc(Nc2ccc(Cl)cc2Cl)n1 | 1 | -21 | -9 | 20 | 3 | .
COc1cc(/C=C2\SC(N)=NC2=O)cc(Cl)c1O | 0 | 4 | 1 | -4 | -2 | -4
OC[C@@H]1CC[C@@H]2O[C@H](CCc3ccc(C#CCc4ccccc4)cc3)[C@H](n3cc(-c4ccccc4)nn3)C[C@@H]2O1 | 1 | . | . | 62* | 1 | -10
Cc1ccc(S(=O)(=O)Nc2ccc3c(c2)CC(=O)N([C@@H](C)CO)C[C@H](C)[C@H](CN(C)S(=O)(=O)c2ccccc2)O3)cc1 | 0 | 67*[16.7 µM] | -7 | -5 | -1 | 1
Cc1ccc(NC(=O)/C=C/c2ccc([N+](=O)[O-])s2)cc1 | . | . | -12 | 39 | . | .
O=C1c2ccccc2C(=O)N1CC(=O)N1c2ccccc2CCc2ccccc21 | . | -34 | -2 | 16 | . | 6
